How the values were obtained:
[1] = Half life in rat liver microsomes; type: ADME
[2] = Half life in mouse liver microsomes; type: ADME
[3] = Half life in human liver microsomes; type: ADME
[4] = molecular target: T1, Mineralocorticoid receptor (Homo sapiens, UniProt P08235); assay: Inhibition of Mineralocorticoid receptor (unknown origin)
T1 sequence (P08235 whole entry): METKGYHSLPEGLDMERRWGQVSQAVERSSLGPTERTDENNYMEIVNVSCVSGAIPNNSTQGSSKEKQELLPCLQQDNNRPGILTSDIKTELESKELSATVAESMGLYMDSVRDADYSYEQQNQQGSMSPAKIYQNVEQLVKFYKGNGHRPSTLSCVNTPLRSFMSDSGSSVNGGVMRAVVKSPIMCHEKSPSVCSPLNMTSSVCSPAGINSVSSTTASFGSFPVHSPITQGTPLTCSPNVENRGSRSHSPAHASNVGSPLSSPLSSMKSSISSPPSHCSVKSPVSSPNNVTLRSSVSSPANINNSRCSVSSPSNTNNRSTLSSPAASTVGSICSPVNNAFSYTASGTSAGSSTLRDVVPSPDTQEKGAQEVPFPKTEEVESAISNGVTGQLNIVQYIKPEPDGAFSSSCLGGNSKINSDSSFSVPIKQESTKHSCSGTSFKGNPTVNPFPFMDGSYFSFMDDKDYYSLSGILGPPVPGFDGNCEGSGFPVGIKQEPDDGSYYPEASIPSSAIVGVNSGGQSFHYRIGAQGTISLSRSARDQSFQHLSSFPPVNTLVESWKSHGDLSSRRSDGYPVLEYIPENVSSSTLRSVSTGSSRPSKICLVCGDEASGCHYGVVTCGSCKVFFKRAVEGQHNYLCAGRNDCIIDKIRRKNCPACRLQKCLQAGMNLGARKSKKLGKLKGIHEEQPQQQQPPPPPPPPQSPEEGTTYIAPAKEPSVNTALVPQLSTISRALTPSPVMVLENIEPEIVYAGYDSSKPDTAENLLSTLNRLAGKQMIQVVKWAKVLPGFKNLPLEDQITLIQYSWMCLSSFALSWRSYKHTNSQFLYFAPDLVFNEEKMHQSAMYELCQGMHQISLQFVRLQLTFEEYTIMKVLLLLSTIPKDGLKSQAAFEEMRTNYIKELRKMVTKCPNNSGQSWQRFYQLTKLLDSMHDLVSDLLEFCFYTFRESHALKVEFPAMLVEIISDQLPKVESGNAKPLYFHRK

Retinoid X receptor = molecular target: T2, Retinoid X receptor (Homo sapiens, UniProt P28702+P48443+P19793); assay: Inhibition of RXR (unknown origin); type: protein assay
T2 sequence (P28702 whole entry): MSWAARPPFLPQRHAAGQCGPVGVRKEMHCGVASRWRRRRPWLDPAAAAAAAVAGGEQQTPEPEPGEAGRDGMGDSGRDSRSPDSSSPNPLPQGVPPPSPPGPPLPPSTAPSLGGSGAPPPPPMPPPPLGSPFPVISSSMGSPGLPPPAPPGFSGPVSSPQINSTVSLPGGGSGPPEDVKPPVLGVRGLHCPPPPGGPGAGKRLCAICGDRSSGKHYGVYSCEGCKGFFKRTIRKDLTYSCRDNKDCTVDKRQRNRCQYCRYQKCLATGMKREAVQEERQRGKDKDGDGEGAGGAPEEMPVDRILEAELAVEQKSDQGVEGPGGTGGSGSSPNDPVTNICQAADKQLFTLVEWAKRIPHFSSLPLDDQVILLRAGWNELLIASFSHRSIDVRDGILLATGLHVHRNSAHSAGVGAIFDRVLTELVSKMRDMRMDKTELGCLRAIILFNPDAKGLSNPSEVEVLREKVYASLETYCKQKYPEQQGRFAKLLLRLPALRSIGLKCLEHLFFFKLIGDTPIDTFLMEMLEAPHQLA
T2 sequence (P48443 whole entry): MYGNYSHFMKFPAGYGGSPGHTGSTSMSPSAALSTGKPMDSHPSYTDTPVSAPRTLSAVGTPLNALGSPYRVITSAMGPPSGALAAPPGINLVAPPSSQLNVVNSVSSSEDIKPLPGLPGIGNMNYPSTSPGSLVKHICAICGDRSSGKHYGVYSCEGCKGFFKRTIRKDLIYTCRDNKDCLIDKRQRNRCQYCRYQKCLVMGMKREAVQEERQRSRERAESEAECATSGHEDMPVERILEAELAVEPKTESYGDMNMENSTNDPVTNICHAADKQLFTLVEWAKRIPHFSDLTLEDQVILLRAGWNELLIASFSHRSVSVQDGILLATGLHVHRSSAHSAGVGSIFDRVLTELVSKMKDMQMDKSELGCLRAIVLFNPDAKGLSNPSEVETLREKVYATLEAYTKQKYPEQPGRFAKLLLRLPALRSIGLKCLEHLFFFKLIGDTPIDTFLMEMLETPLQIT
T2 sequence (P19793 whole entry): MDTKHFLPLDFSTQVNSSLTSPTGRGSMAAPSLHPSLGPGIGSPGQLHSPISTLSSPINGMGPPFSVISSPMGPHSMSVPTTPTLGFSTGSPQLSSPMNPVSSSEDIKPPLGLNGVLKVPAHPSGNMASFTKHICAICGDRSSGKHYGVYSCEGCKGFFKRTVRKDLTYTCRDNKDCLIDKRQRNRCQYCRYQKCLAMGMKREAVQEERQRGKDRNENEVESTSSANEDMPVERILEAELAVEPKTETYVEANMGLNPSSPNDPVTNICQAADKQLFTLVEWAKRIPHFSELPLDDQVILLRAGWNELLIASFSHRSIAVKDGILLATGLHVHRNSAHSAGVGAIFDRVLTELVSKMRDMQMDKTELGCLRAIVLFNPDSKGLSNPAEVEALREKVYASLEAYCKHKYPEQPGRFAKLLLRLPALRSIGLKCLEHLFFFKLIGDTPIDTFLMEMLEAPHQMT

[5] = molecular target: T3, Nuclear receptor subfamily 1 group I member 2 (Homo sapiens, UniProt O75469); assay: Inhibition of PXR (unknown origin)
T3 sequence (O75469 whole entry): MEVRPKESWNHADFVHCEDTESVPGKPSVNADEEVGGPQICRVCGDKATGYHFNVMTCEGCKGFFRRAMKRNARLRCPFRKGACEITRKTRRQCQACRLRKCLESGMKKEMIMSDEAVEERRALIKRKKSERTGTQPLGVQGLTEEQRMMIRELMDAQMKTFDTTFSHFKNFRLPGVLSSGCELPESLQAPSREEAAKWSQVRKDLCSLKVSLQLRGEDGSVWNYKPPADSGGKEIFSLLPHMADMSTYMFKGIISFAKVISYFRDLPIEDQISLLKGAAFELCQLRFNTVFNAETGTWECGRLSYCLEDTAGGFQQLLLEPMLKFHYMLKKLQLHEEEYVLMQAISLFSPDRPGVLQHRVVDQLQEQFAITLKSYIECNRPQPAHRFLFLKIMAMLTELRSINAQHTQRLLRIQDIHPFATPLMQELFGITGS

[6] = Half life in cynomolgus monkey liver microsomes; type: ADME, Macaca fascicularis
[7] = molecular target: T4, Nuclear receptor ROR-alpha (Homo sapiens, UniProt P35398); assay: Inhibition of RORalpha receptor (unknown origin)
T4 sequence (P35398 whole entry): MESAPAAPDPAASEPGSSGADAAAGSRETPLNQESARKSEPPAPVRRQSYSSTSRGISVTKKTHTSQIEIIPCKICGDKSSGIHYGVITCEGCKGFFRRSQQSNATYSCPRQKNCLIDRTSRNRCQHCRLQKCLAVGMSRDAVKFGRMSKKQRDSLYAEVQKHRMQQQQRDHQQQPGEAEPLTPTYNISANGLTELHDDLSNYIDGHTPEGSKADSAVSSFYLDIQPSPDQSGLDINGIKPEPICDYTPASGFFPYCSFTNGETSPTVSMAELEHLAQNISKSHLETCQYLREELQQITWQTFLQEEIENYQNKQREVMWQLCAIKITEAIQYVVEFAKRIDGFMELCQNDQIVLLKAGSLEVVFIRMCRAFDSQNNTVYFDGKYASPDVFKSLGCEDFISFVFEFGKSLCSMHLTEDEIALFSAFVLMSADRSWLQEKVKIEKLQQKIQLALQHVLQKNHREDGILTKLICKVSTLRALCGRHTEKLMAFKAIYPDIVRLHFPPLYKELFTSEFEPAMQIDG

[8] = molecular target: T5, Oxysterols receptor LXR-beta (Homo sapiens, UniProt P55055); assay: Binding to human LXRbeta
T5 sequence (P55055 whole entry): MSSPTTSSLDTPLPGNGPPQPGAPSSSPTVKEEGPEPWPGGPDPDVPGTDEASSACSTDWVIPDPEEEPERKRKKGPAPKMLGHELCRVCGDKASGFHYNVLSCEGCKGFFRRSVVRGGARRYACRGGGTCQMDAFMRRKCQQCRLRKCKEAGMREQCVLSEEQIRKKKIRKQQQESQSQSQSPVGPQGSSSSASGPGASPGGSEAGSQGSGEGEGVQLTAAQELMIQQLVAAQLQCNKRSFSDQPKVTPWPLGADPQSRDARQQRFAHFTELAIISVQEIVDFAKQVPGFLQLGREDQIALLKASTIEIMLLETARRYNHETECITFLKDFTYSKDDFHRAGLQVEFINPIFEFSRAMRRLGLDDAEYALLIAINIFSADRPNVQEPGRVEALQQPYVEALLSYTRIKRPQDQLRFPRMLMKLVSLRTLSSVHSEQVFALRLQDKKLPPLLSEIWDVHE

[9] = molecular target: T6, Oxysterols receptor LXR-alpha (Homo sapiens, UniProt Q13133); assay: Agonist activity at human LXRalpha coexpressed in African green monkey CV1 cells by Gal4 responsive reporter gene assay; type: cell-based, CV-1
T6 sequence (Q13133 whole entry): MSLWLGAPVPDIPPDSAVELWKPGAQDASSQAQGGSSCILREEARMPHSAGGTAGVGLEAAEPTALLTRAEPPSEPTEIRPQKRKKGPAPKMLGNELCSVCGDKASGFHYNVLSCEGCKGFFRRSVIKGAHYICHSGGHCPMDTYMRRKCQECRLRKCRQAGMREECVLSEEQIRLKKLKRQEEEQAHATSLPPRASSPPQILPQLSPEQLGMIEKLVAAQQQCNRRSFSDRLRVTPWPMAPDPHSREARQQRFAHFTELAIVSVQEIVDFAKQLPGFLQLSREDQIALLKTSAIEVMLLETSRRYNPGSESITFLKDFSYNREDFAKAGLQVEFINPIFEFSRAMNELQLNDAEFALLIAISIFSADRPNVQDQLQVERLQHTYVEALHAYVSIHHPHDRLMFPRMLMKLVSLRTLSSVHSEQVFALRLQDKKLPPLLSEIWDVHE

[10] = molecular target: T5, Oxysterols receptor LXR-beta; assay: Agonist activity at human LXRbeta coexpressed in African green monkey CV1 cells by Gal4 responsive reporter gene assay; type: cell-based, CV-1
[11] = molecular target: T6, Oxysterols receptor LXR-alpha; assay: Binding affinity to human LXRalpha
[12] = molecular target: T6, Oxysterols receptor LXR-alpha; assay: Agonist activity at human LXRalpha by Gal4 assay
Method in brief: (§1)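 Cells were co-transfected with pG5-luc reporter and a Gal4 fusion of the ligand-binding domain (pGal4-LXRα LBD for α, pGal4-LXRβ LBD for β). Twenty hours after transfection, cells were treated with compound for 16 h. Agonist activity was read as luciferase signal and EC50 derived. Values are the average of at least two independent determinations.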

[13] = molecular target: T5, Oxysterols receptor LXR-beta; assay: Agonist activity at human LXRbeta by Gal4 assay; method in brief: as §1
[14] = molecular target: T6, Oxysterols receptor LXR-alpha; assay: Agonist activity at human LXRalpha ligand binding domain(167 to 447 residues) transfected in HEK293 cells after 16 hrs by Gal4-luciferase reporter gene assay; type: cell-based
[15] = molecular target: T5, Oxysterols receptor LXR-beta; assay: Agonist activity at human LXRbeta ligand binding domain(155 to 460 residues) transfected in HEK293 cells after 16 hrs by Gal4-luciferase reporter gene assay; type: cell-based

| half-life [1] | half-life [2] | half-life [3] | SMILES | further results |
| --- | --- | --- | --- | --- |
| 5 min | 11 min | – | CC(C)[C@@H]1CN(c2ccc(F)c(S(C)(=O)=O)c2)CCN1c1nccc(C(F)(F)F)n1 | – |
| 51 min | 72 min | 56 min | CC(C)[C@@H]1CN(c2ccc(F)c(S(C)(=O)=O)c2)CCN1c1ncc(C(C)(C)O)c(C(F)(F)F)n1 | – |
| 25 min | – | – | CC(C)[C@H]1CN(c2ccc(CO)c(S(C)(=O)=O)c2)CCN1c1ncc(CO)c(C(F)(F)F)n1 | – |
| 70 min | 40 min | 43 min | CC(C)[C@@H]1CN(c2ccc(CO)c(S(C)(=O)=O)c2)CCN1c1ncc(CO)c(C(F)(F)F)n1 | IC50 [4]: > 10000 nM; IC50 (Retinoid X receptor): > 10000 nM; IC50 [5]: > 10000 nM; half-life [6]: 10 min; IC50 [7]: > 10000 nM |
| 11 min | 8 min | – | CC(C)[C@@H]1CN(c2cccc(S(C)(=O)=O)c2)CCN1c1nccc(C(F)(F)F)n1 | – |
| – | – | – | C[C@H](CC[C@@H]1OC1(C)C)[C@H]1CC[C@H]2[C@@H]3CC=C4C[C@@H](O)CC[C@]4(C)[C@H]3CC[C@]12C [24(S),25-EPOXYCHOLESTEROL] | EC50 [8]: > 20000 nM; EC50 [9]: 117 nM; EC50 [10]: 168 nM; EC50 [11]: > 20000 nM |
| 36 min | 38 min | 22 min | CC(C)[C@@H]1CN(c2ccc(F)c(S(C)(=O)=O)c2)CCN1c1ncc(CO)c(C(F)(F)F)n1 | – |
| – | – | – | O=C(O)Cc1cccc(OCCCN(Cc2cccc(C(F)(F)F)c2Cl)CC(c2ccccc2)c2ccccc2)c1 | EC50 [8]: 5 nM; EC50 [12]: 1130 nM; EC50 [11]: 22 nM; EC50 [13]: 390 nM |
| 42 min | – | 19 min | CC(C)[C@@H]1CN(c2ccc(F)c(S(C)(=O)=O)c2)CCN1c1ncc(Cl)c(C(F)(F)F)n1 | – |
| – | – | – | FC(F)(F)c1ccc(CN2CCN(c3ccccc3)CC2c2ccccc2)cn1 (stereo unspecified) | EC50 [14]: > 20000 nM; EC50 [15]: > 20000 nM |
